Assays:
[1] = Tumor to muscle ratio of the drug in mouse EMT6 tumor bearing BALB/c mouse at 10 to 20 uCi after 2 hrs; type: ADME, tissue-based, Muscle tissue
Outline: (§1)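 Tumor-bearing female Balb/c mice (EMT-6 s.c. allograft, ~0.2 cm3) given 10-20 µCi 18F tracer in saline i.v. via tail vein; ≥4 per group; killed 120 min later. Tissues weighed and gamma-counted; ratio = tumor %ID/g divided by that organ's %ID/g.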

[2] = Tumor to fat ratio of the drug in mouse EMT6 tumor bearing BALB/c mouse at 10 to 20 uCi after 2 hrs; type: ADME; outline: as §1
Blood [3] = assay: Biodistribution in blood of mouse EMT6 tumor bearing BALB/c mouse at 10 to 20 uCi after 5 mins; type: ADME, organism-based; settings: in vivo
Outline: (§2)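 EMT-6 cells (5×10^5 in 100 µL PBS) implanted s.c. in scapular region of female Balb/c mice (~2 months, 17-22 g); studied 7-10 days later at ~0.2 cm3 tumor. 18F tracer 10-20 µCi in 100-150 µL saline via tail vein; ≥4 mice per time point; tissue removed at sacrifice, weighed, gamma-counted; %ID/g calculated.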

Blood [4] = assay: Biodistribution in blood of mouse EMT6 tumor bearing BALB/c mouse at 10 to 20 uCi after 30 mins; type: ADME, organism-based; settings: in vivo, 0.5 h; outline: as §2
Blood [5] = assay: Biodistribution in blood of mouse EMT6 tumor bearing BALB/c mouse at 10 to 20 uCi after 60 mins; type: ADME, organism-based; settings: in vivo, 1 h; outline: as §2
Blood [6] = assay: Biodistribution in blood of mouse EMT6 tumor bearing BALB/c mouse at 10 to 20 uCi after 120 mins; type: ADME, organism-based; settings: in vivo, 2 h; outline: as §2
Lung [7] = assay: Biodistribution in lung of mouse EMT6 tumor bearing BALB/c mouse at 10 to 20 uCi after 5 mins; type: ADME, organism-based; settings: in vivo; outline: as §2
Lung [8] = assay: Biodistribution in lung of mouse EMT6 tumor bearing BALB/c mouse at 10 to 20 uCi after 30 mins; type: ADME, organism-based; settings: in vivo, 0.5 h; outline: as §2
Lung [9] = assay: Biodistribution in lung of mouse EMT6 tumor bearing BALB/c mouse at 10 to 20 uCi after 60 mins; type: ADME, organism-based; settings: in vivo, 1 h; outline: as §2
Lung [10] = assay: Biodistribution in lung of mouse EMT6 tumor bearing BALB/c mouse at 10 to 20 uCi after 120 mins; type: ADME, organism-based; settings: in vivo, 2 h; outline: as §2
Liver [11] = assay: Biodistribution in liver of mouse EMT6 tumor bearing BALB/c mouse at 10 to 20 uCi after 5 mins; type: ADME, organism-based; settings: in vivo; outline: as §2
Liver [12] = assay: Biodistribution in liver of mouse EMT6 tumor bearing BALB/c mouse at 10 to 20 uCi after 30 mins; type: ADME, organism-based; settings: in vivo, 0.5 h; outline: as §2
Liver [13] = assay: Biodistribution in liver of mouse EMT6 tumor bearing BALB/c mouse at 10 to 20 uCi after 60 mins; type: ADME, organism-based; settings: in vivo, 1 h; outline: as §2
Liver [14] = assay: Biodistribution in liver of mouse EMT6 tumor bearing BALB/c mouse at 10 to 20 uCi after 120 mins; type: ADME, organism-based; settings: in vivo, 2 h; outline: as §2
Kidney [15] = assay: Biodistribution in kidney of mouse EMT6 tumor bearing BALB/c mouse at 10 to 20 uCi after 5 mins; type: ADME, organism-based; settings: in vivo; outline: as §2
Kidney [16] = assay: Biodistribution in kidney of mouse EMT6 tumor bearing BALB/c mouse at 10 to 20 uCi after 30 mins; type: ADME, organism-based; settings: in vivo, 0.5 h; outline: as §2
Kidney [17] = assay: Biodistribution in kidney of mouse EMT6 tumor bearing BALB/c mouse at 10 to 20 uCi after 60 mins; type: ADME, organism-based; settings: in vivo, 1 h; outline: as §2
Kidney [18] = assay: Biodistribution in kidney of mouse EMT6 tumor bearing BALB/c mouse at 10 to 20 uCi after 120 mins; type: ADME, organism-based; settings: in vivo, 2 h; outline: as §2
Muscle tissue [19] = assay: Biodistribution in muscle of EMT6 tumor bearing BALB/c mouse at 10 to 20 uCi after 5 mins; type: ADME, organism-based; settings: in vivo; outline: as §2
Muscle tissue [20] = assay: Biodistribution in muscle of mouse EMT6 tumor bearing BALB/c mouse at 10 to 20 uCi after 30 mins; type: ADME, organism-based; settings: in vivo, 0.5 h; outline: as §2
Muscle tissue [21] = assay: Biodistribution in muscle of mouse EMT6 tumor bearing BALB/c mouse at 10 to 20 uCi after 60 mins; type: ADME, organism-based; settings: in vivo, 1 h; outline: as §2
Muscle tissue [22] = assay: Biodistribution in muscle of mouse EMT6 tumor bearing BALB/c mouse at 10 to 20 uCi after 120 mins; type: ADME, organism-based; settings: in vivo, 2 h; outline: as §2
Adipose tissue [23] = assay: Biodistribution in fat of mouse EMT6 tumor bearing BALB/c mouse at 10 to 20 uCi after 5 mins; type: ADME, organism-based; settings: in vivo; outline: as §2
Adipose tissue [24] = assay: Biodistribution in fat of mouse EMT6 tumor bearing BALB/c mouse at 10 to 20 uCi after 30 mins; type: ADME, organism-based; settings: in vivo, 0.5 h; outline: as §2
Adipose tissue [25] = assay: Biodistribution in fat of mouse EMT6 tumor bearing BALB/c mouse at 10 to 20 uCi after 60 mins; type: ADME, organism-based; settings: in vivo, 1 h; outline: as §2
Adipose tissue [26] = assay: Biodistribution in fat of mouse EMT6 tumor bearing BALB/c mouse at 10 to 20 uCi after 120 mins; type: ADME, organism-based; settings: in vivo, 2 h; outline: as §2
Heart [27] = assay: Biodistribution in heart of mouse EMT6 tumor bearing BALB/c mouse at 10 to 20 uCi after 5 mins; type: ADME, organism-based; settings: in vivo; outline: as §2
Heart [28] = assay: Biodistribution in heart of mouse EMT6 tumor bearing BALB/c mouse at 10 to 20 uCi after 30 mins; type: ADME, organism-based; settings: in vivo, 0.5 h; outline: as §2
Heart [29] = assay: Biodistribution in heart of mouse EMT6 tumor bearing BALB/c mouse at 10 to 20 uCi after 60 mins; type: ADME, organism-based; settings: in vivo, 1 h; outline: as §2
Heart [30] = assay: Biodistribution in heart of EMT6 tumor bearing BALB/c mouse at 10 to 20 uCi after 120 mins; type: ADME, organism-based; settings: in vivo, 2 h; outline: as §2
Brain [31] = assay: Biodistribution in brain of EMT6 tumor bearing BALB/c mouse at 10 to 20 uCi after 5 mins; type: ADME, organism-based; settings: in vivo; outline: as §2
Brain [32] = assay: Biodistribution in brain of EMT6 tumor bearing BALB/c mouse at 10 to 20 uCi after 30 mins; type: ADME, organism-based; settings: in vivo, 0.5 h; outline: as §2
Brain [33] = assay: Biodistribution in brain of EMT6 tumor bearing BALB/c mouse at 10 to 20 uCi after 60 mins; type: ADME, organism-based; settings: in vivo, 1 h; outline: as §2
Brain [34] = assay: Biodistribution in brain of mouse EMT6 tumor bearing BALB/c mouse at 10 to 20 uCi after 120 mins; type: ADME, organism-based; settings: in vivo, 2 h; outline: as §2
Bone [35] = assay: Biodistribution in bone of mouse EMT6 tumor bearing BALB/c mouse at 10 to 20 uCi after 5 mins; type: ADME, organism-based, Bone element; settings: in vivo; outline: as §2
Bone [36] = assay: Biodistribution in bone of mouse EMT6 tumor bearing BALB/c mouse at 10 to 20 uCi after 30 mins; type: ADME, organism-based, Bone element; settings: in vivo, 0.5 h; outline: as §2
Bone [37] = assay: Biodistribution in bone of mouse EMT6 tumor bearing BALB/c mouse at 10 to 20 uCi after 60 mins; type: ADME, organism-based, Bone element; settings: in vivo, 1 h; outline: as §2
Bone [38] = assay: Biodistribution in bone of mouse EMT6 tumor bearing BALB/c mouse at 10 to 20 uCi after 120 mins; type: ADME, organism-based, Bone element; settings: in vivo, 2 h; outline: as §2
EMT6 [39] = assay: Biodistribution in tumor of mouse EMT6 tumor bearing BALB/c mouse at 10 to 20 uCi after 5 mins; type: ADME, organism-based; settings: emt6, 5 min; outline: as §2
EMT6 [40] = assay: Biodistribution in tumor of EMT6 tumor bearing BALB/c mouse 10 to 20 uCi after 30 mins; type: ADME, organism-based; settings: emt6, 0.5 h; outline: as §2
EMT6 [41] = assay: Biodistribution in tumor of mouse EMT6 tumor bearing BALB/c mouse at 10 to 20 uCi after 60 mins; type: ADME, organism-based; settings: emt6, 1 h; outline: as §2
EMT6 [42] = assay: Biodistribution in tumor of mouse EMT6 tumor bearing BALB/c mouse at 10 to 20 uCi after 120 mins; type: ADME, organism-based; settings: emt6, 2 h; outline: as §2
[43] = Decrease in tumor to muscle ratio of the drug in mouse EMT6 tumor bearing BALB/c mouse after 1 hr in presence of YUN-143; type: ADME; design: scale not given: the % may be the effect or the level left
Outline: (§3)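 Blocking: 18F tracer coinjected i.v. with 1 mg/kg cold YUN-143 (σ1/σ2 ligand) into EMT-6 tumor-bearing female Balb/c mice; sacrificed at 60 min; tumor/muscle and tumor/fat ratios from %ID/g of gamma-counted tissues.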

[44] = Decrease in tumor to fat ratio of the drug in mouse EMT6 tumor bearing BALB/c mouse after 1 hr in presence of YUN-143; type: ADME; design: scale not given: the % may be the effect or the level left; outline: as §3

In the case of `COc1cc2c(cc1OC)CN(CCCCNC(=O)c1cc(I)cc(OC)c1OCC[18F])CC2`, the Ratio [1] is reported as 8, the Ratio [2] is reported as 7 and the Drug uptake (Blood [3]) is reported as 1.82 % ID/g. It also gave a Drug uptake (Blood [4]) of 1.23 % ID/g, a Drug uptake (Blood [5]) of 0.65 % ID/g and a Drug uptake (Blood [6]) of 0.28 % ID/g. The Drug uptake (Lung [7]) was 18.47 % ID/g, the Drug uptake (Lung [8]) was 3.75 % ID/g and the Drug uptake (Lung [9]) was 1.51 % ID/g. The Drug uptake (Lung [10]) was 0.74 % ID/g, the Drug uptake (Liver [11]) was 15.21 % ID/g and the Drug uptake (Liver [12]) was 10.73 % ID/g. The Drug uptake (Liver [13]) was 5.57 % ID/g, the Drug uptake (Liver [14]) was 2.61 % ID/g and the Drug uptake (Kidney [15]) was 19.98 % ID/g. The Drug uptake (Kidney [16]) was 7.73 % ID/g, the Drug uptake (Kidney [17]) was 3.5 % ID/g and the Drug uptake (Kidney [18]) was 1.34 % ID/g. For the same compound, the Drug uptake (Muscle tissue [19]) was 2.5 % ID/g, the Drug uptake (Muscle tissue [20]) was 0.73 % ID/g and the Drug uptake (Muscle tissue [21]) was 0.4 % ID/g. For the same compound, the Drug uptake (Muscle tissue [22]) was 0.15 % ID/g, the Drug uptake (Adipose tissue [23]) was 4.13 % ID/g and the Drug uptake (Adipose tissue [24]) was 1.36 % ID/g. It also gave a Drug uptake (Adipose tissue [25]) of 0.47 % ID/g, a Drug uptake (Adipose tissue [26]) of 0.17 % ID/g and a Drug uptake (Heart [27]) of 5.6 % ID/g. For the same compound, the Drug uptake (Heart [28]) was 1.54 % ID/g, the Drug uptake (Heart [29]) was 0.69 % ID/g and the Drug uptake (Heart [30]) was 0.39 % ID/g. The Drug uptake (Brain [31]) was 0.71 % ID/g, the Drug uptake (Brain [32]) was 0.27 % ID/g and the Drug uptake (Brain [33]) was 0.14 % ID/g. It also gave a Drug uptake (Brain [34]) of 0.08 % ID/g, a Drug uptake (Bone [35]) of 2.23 % ID/g and a Drug uptake (Bone [36]) of 2.01 % ID/g. For the same compound, the Drug uptake (Bone [37]) was 0.93 % ID/g, the Drug uptake (Bone [38]) was 0.59 % ID/g and the Drug uptake (EMT6 [39]) was 3.05 % ID/g. For the same compound, the Drug uptake (EMT6 [40]) was 3.11 % ID/g, the Drug uptake (EMT6 [41]) was 2.15 % ID/g and the Drug uptake (EMT6 [42]) was 1.15 % ID/g. For the same compound, the Activity [43] was 50% and the Activity [44] was 50%.

Reference: ChEMBL document CHEMBL1145439, “Fluorine-18-labeled benzamide analogues for imaging the sigma2 receptor status of solid tumors with positron emission tomography” (J Med Chem, 2007)
